Drawing on ChEMBL document CHEMBL1125894, “Dual-action cephalosporins: cephalosporin 3'-quaternary ammonium quinolones” (1991), this text covers Concentration, ED50 and MIC for one compound.

Molecules are shown by their SMILES. Values after ≈ are worked out from the molar mass of the structure shown.

Experiment [1] deals with T1, Peptidoglycan D,D-transpeptidase MrdA (Escherichia coli K-12) (UniProt P0AD65).
T1 sequence (whole entry): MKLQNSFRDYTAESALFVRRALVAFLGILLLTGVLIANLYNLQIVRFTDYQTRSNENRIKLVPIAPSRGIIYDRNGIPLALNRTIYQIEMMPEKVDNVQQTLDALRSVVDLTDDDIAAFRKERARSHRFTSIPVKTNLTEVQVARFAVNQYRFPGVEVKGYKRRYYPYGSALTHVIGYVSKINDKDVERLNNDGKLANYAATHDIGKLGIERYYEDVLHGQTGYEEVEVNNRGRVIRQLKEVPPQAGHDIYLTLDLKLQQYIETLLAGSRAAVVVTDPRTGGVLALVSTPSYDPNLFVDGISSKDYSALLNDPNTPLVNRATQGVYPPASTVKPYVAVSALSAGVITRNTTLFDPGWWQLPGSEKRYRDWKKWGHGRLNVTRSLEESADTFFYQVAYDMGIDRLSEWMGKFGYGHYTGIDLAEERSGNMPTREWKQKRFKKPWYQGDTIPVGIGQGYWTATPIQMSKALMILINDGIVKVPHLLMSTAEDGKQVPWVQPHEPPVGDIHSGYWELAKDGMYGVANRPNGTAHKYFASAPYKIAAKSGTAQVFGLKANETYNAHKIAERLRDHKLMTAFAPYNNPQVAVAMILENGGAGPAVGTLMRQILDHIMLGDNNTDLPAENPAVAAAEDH
Put plainly: Concentration required for 90% inhibition against 66 kDa penicillin-binding protein 2 binding using [14C]-Pen G as the radioligand. The method, boiled down: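 Solubilized membranes from sonicated E. coli DC-0 were used. PBP binding was measured as inhibition of [14C]penicillin G binding to each PBP.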

Experiment [2] concerns Staphylococcus aureus. Put plainly: In vivo activity in murine against Staphylococcus aureus 753(MR) infection after sc administration. In kind it is functional. The method, boiled down:
(§1)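 Mouse protection test in CD1 Swiss albino mice (18–20 g). Mice were infected intraperitoneally with 0.5 mL of a diluted bacterial suspension, then treated within 5 min with one 1.0 mL subcutaneous dose at the dorsal base of the neck. Doses ranged from 0.05 to 250 mg/kg, with six mice per group. ED50 was calculated by the Reed–Muench method.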

A further experiment relates to Streptococcus pneumoniae. Put plainly: In vitro antibacterial activity against Streptococcus pneumoniae 6301. Format: functional. The method, boiled down: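 Broth macrodilution with serial 2-fold dilutions in cation-supplemented Mueller-Hinton broth containing 10% goat serum. The value is reported as the MIC.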
A further experiment has as its system Citrobacter freundii. As to the kind of experiment: In vivo activity in murine against Citrobacter freundii BS#16 infection after sc administration. In kind it is functional. An outline of the steps:
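CD1 Swiss albino mice (18–20 g) infected intraperitoneally with 0.5 mL diluted bacterial culture suspension. Single subcutaneous treatment within 5 min, 1.0 mL at dorsal base of neck, serial dilutions spanning 0.05–250 mg/kg. Six mice per treatment and control group. ED50 (50% protective dose) derived by Reed and Muench method.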

A further experiment concerns Serratia marcescens. As to the kind of experiment: In vivo activity in murine against Serratia marcescens SM infection after sc administration. In kind it is functional. The method, boiled down:
as §1

Another experiment relates to Enterobacter cloacae. As to the kind of experiment: In vitro antibacterial activity against Enterobacter cloacae P99. In kind it is functional. The method, boiled down:
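Serial 2-fold dilutions in the NCCLS broth microdilution method for aerobic nonfastidious organisms, with an 18-h incubation. The value is reported as the minimum inhibitory concentration (MIC).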

For another experiment, the system named is Klebsiella pneumoniae. Put plainly: In vivo activity in murine against Klebsiella pneumoniae A infection after sc administration. Format: functional. An outline of the steps:
as §1

The next experiment relates to Streptococcus pyogenes. Put plainly: In vivo activity in murine against Streptococcus pyogenes 4 infection after sc administration. Format: functional. The method, boiled down: as §1
Experiment [3] relates to Staphylococcus aureus. As to the kind of experiment: In vitro antibacterial activity against Staphylococcus aureus 95(MR). In kind it is functional. The method, boiled down:
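Staphylococci were tested by the standard agar dilution procedure using serial 2-fold dilutions of agent. The value is reported as the MIC.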

Take `CC(C)(O/N=C(\C(=O)N[C@@H]1C(=O)N2C(C(=O)[O-])=C(C[N+]3(C)CCN(c4c(F)cc5c(=O)c(C(=O)O)cn(CCF)c5c4F)CC3)CS[C@H]12)c1csc(N)n1)C(=O)O`: the Concentration in [1] was found to be 100 µg/mL. Also, the ED50 (commonly the midpoint of the dose-response relation) with Staphylococcus aureus [2] worked out at 44 mg/kg; with Citrobacter freundii it was 9 mg/kg; in the experiment with Serratia marcescens, 8 mg/kg; with Klebsiella pneumoniae it was 3 mg/kg; with Streptococcus pyogenes, 54 mg/kg. The MIC – broadly, the smallest concentration in the dilution series that meets the test's criterion for growth inhibition – with Streptococcus pneumoniae turned out to be 0.5 µg/mL (≈ 0.597 µM); with Enterobacter cloacae, 1 µg/mL (≈ 1.19 µM); in the experiment on Staphylococcus aureus [3], 8 µg/mL (≈ 9.56 µM).
